Reference: ChEMBL document CHEMBL3232883, “Triaryl-substituted Schiff bases are high-affinity subtype-selective ligands for the estrogen receptor” (J Med Chem, 2014)
Calls of active or inactive are those of the source. The rule behind the calls is not given here.

What was measured:
[1] = target: T1, Estrogen receptor (Homo sapiens) (UniProt P03372); assay: Displacement of [3H]-estradiol from human full-length ERalpha after 18 to 24 hrs by competitive radiometric binding assay relative to estradiol
T1 sequence (whole entry): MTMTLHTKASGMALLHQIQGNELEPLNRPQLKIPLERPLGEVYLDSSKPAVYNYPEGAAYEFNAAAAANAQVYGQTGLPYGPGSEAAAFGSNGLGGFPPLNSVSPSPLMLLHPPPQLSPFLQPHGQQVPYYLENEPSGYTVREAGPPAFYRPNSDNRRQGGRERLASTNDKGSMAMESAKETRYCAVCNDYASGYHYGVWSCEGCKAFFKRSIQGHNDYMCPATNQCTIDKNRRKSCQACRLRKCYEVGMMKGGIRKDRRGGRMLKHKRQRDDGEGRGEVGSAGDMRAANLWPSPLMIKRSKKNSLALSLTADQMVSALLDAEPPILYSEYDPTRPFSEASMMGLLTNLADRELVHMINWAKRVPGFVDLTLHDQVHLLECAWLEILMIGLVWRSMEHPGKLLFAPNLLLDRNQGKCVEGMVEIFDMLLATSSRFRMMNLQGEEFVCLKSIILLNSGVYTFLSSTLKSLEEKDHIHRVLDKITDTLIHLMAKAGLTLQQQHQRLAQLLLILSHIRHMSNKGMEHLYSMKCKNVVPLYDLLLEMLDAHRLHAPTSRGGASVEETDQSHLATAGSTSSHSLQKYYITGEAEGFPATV

Estrogen receptor beta [2] = target: T2, Estrogen receptor beta (Homo sapiens, UniProt Q92731); assay: Displacement of [3H]-estradiol from human full-length ERbeta after 18 to 24 hrs by competitive radiometric binding assay relative to estradiol
Homo sapiens = species: Homo sapiens; assay: Selectivity ratio of RBA for human full length ERbeta to RBA for human full-length ERalpha
Estrogen receptor = target: T3, Estrogen receptor (Homo sapiens, UniProt P03372); assay: Agonist activity at ERalpha (unknown origin) expressed in human HepG2 cells assessed as transcriptional activation after 24 hrs by ERE-luciferase reporter gene assay; type: cell-based
T3 sequence (P03372 whole entry): T1 sequence (whole entry)
Method in brief: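 HepG2 cells were grown in DMEM with 10% FBS and transfected with a 3×ERE-luciferase reporter plus an ERα or ERβ expression vector. The next day cells were moved to phenol red-free medium with 10% charcoal-dextran-stripped FBS, plated at 20 000 cells/well and left overnight. Ligand was then added as a 12-point dose curve from 10 μM to 100 pM. Luciferase was read after 24 h, normalized to DMSO as 0% and the top of the E2 curve as 100%.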

[3] = target: T1, Estrogen receptor (Homo sapiens); assay: Agonist activity at ERalpha (unknown origin) expressed in human HepG2 cells assessed as transcriptional activation after 24 hrs by ERE-luciferase reporter gene assay relative to 17beta-estradiol; type: cell-based
Method in brief: (§1)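 HepG2 cells were cotransfected with a 3×ERE-luciferase reporter (10 μg) plus an ERα or ERβ expression vector (1.6 μg) per 10 cm dish. The next day they were replated at 20 000 cells/well in phenol red-free medium with 10% charcoal-dextran-stripped FBS and held overnight. Cells were then dosed over a 12-point range of 10 μM to 100 pM. Luciferase was read after 24 h, with DMSO set as 0% and the top of the E2 curve as 100%.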

Estrogen receptor beta [4] = target: T2, Estrogen receptor beta; assay: Agonist activity at ERbeta (unknown origin) expressed in human HepG2 cells assessed as transcriptional activation after 24 hrs by ERE-luciferase reporter gene assay relative to 17beta-estradiol; type: cell-based; method in brief: as §1
[5] = target: T1, Estrogen receptor (Homo sapiens); assay: Antagonist activity at ERalpha (unknown origin) expressed in human HepG2 cells assessed as inhibition of transcriptional activation after 24 hrs by ERE-luciferase reporter gene assay relative to 17beta-estradiol; type: cell-based
Method in brief: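 Antagonist mode used HepG2 cells cotransfected with a 3×ERE-luciferase reporter plus an ERα expression vector and steroid-deprived in phenol red-free medium with 10% charcoal-dextran-stripped FBS. Cells received 10 nM estradiol together with increasing compound concentrations across a 10 μM to 100 pM dose curve. Luciferase was measured after 24 h and normalized to DMSO (0%) and the top of the E2 curve (100%).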

Estrogen receptor beta [6] = target: T2, Estrogen receptor beta; assay: Antagonist activity at ERbeta (unknown origin) expressed in human HepG2 cells assessed as inhibition of 17beta-estradiol-induced transcriptional activation after 24 hrs by ERE-luciferase reporter gene assay; type: cell-based
Method in brief: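 ERβ-transfected, steroid-deprived HepG2 cells carrying a 3×ERE-luciferase reporter were co-treated with 10 nM estradiol and test ligand over a range of 10 μM to 100 pM. Luciferase was read after 24 h, with each plate normalized to DMSO (0%) and the maximal E2 response (100%). IC50 and % efficacy were derived from the dose curves.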

HepG2 = assay: Agonist activity at ERalpha (unknown origin) harboring N-terminal AF1 domain deleted mutant expressed in human HepG2 cells assessed as transcriptional activation after 24 hrs by ERE-luciferase reporter gene assay; type: cell-based

T2 sequence (Q92731 whole entry): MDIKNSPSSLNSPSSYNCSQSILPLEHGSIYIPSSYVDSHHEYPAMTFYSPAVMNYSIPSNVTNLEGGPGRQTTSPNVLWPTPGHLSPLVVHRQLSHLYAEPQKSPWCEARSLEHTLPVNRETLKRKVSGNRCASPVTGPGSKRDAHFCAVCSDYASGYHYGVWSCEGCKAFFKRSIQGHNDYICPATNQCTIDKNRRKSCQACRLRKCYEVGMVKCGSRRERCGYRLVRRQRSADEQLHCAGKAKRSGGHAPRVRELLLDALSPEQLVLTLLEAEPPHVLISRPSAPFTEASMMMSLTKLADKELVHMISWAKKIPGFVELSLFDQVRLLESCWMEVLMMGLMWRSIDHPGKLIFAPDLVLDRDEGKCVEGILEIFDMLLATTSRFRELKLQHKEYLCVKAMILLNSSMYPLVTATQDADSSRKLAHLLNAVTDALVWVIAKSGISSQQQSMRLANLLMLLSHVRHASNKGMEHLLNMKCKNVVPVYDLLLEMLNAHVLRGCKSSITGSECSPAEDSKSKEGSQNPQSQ

| Structure (SMILES) | RBA [1] [%] | RBA (Estrogen receptor beta [2]) [%] | Selectivity ratio (Homo sapiens) | EC50 (Estrogen receptor) [nM] | Efficacy [3] [%] | Efficacy (Estrogen receptor beta [4]) [%] | Efficacy [5] [%] | IC50 (Estrogen receptor beta [6]) [nM] | Activity (HepG2) |
| --- | --- | --- | --- | --- | --- | --- | --- | --- | --- |
| Oc1ccc(/C(=N\c2cccc(Cl)c2)c2ccc(O)cc2O)cc1 | 37.6 | 61.6 | 1.6 | 15 | 117 | 15 | 118 | 67 | inactive |
| Oc1ccc(C(=Nc2ccc(Br)cc2)c2ccc(O)cc2)cc1 | 41.5 | 94.1 | 2.3 | 1 | 105 | 11 | 128 | 6 | inactive |
| Oc1ccc(/C(=N\c2cccc(C(F)(F)F)c2)c2ccc(O)cc2O)cc1 | 28.2 | 72.1 | 2.6 | 57 | 100 | 11 | 95 | 28 | inactive |
| Cc1cccc(N=C(c2ccc(O)cc2)c2ccc(O)cc2)c1 | 13.2 | 69.2 | 5.2 | 5 | 109 | 13 | 93 | 41 | inactive |
| Oc1ccc(/C(=N\c2ccccc2Cl)c2ccc(O)cc2O)cc1 | 96.7 | 77.9 | 0.8 | 0.1 | 113 | 54 | 136 | 6 | inactive |
| Oc1ccc(C(=Nc2ccc(Cl)cc2)c2ccc(O)cc2)cc1 | 49.2 | 127 | 2.6 | 2 | 114 | 9 | 138 | 9 | inactive |
| Oc1ccc(C(=Nc2ccc(F)cc2)c2ccc(O)cc2)cc1 | 19.7 | 45.6 | 2.3 | 2 | 114 | 10 | 113 | 7 | inactive |
| Oc1ccc(C(=Nc2ccccc2)c2ccc(O)cc2)cc1 | 14.1 | 31.5 | 2.2 | 3 | 110 | 34 | 126 | 13 |  |
| Cc1cccc(C)c1N=C(c1ccc(O)cc1)c1ccc(O)cc1 | 1.56 | 2.91 | 1.9 |  |  |  |  |  |  |
| COc1ccc(N=C(c2ccc(O)cc2)c2ccc(O)cc2)cc1 | 4.41 | 3.98 | 0.9 |  |  |  |  |  |  |
| COc1ccc(/N=C(\c2ccccc2)c2ccc(O)cc2O)cc1 | 11.3 | 5.55 | 0.49 |  |  |  |  |  |  |

The next lines start with results.

| RBA [1] [%] | RBA (Estrogen receptor beta [2]) [%] | Selectivity ratio (Homo sapiens) | EC50 (Estrogen receptor) [nM] | Efficacy [3] [%] | Efficacy (Estrogen receptor beta [4]) [%] | Efficacy [5] [%] | IC50 (Estrogen receptor beta [6]) [nM] | Structure (SMILES) | Activity (HepG2) |
| --- | --- | --- | --- | --- | --- | --- | --- | --- | --- |
| 15.3 | 38.1 | 2.5 | 14 | 95 | 9 | 101 | 51 | Cc1cccc(/N=C(\c2ccc(O)cc2)c2ccc(O)cc2O)c1 | inactive |
| 40.6 | 116 | 2.8 | 7 | 103 | 8 | 149 | 6 | Cc1ccccc1N=C(c1ccc(O)cc1)c1ccc(O)cc1 | inactive |
| 10 | 20.1 | 2 |  |  | 7 |  | 45 | Cc1ccc(N=C(c2ccc(O)cc2)c2ccc(O)cc2)cc1 | inactive |
| < 3 | < 3 |  |  |  |  |  |  | Oc1ccc(/N=C/c2ccccc2O)cc1 |  |
| < 3 | < 3 |  |  |  |  |  |  | C/C(=N\c1ccc(O)cc1)c1ccc(O)cc1 |  |
| 11.9 | 39.2 | 3.2 |  |  |  |  |  | COc1ccc(/C(=N\c2ccc(O)cc2)c2ccc(O)cc2O)cc1 |  |
